A value given as a limit tells only on which side of the number the result lay.

For the assay, the system named is Cavia porcellus. The experiment in a line: Relative potency against bronchoconstrictions, induced by intravenous administration of histamine at doses […] in guinea pig. In kind it is functional. The gist of the method:
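Anesthetized guinea pigs (intraperitoneal urethane), curarized with iv gallamine; modified Konzett-Rossler set-up. Bronchoconstriction provoked by iv histamine or serotonin at 5.6-22.5 μg/kg, doses giving a 20 to 50 cm water rise in tracheal pressure; 12 s iv injections repeated every 5 min. Test compounds given iv. Broncholytic activity scored in at least four animals per spasmogen per dose level, expressed as potency relative to l-PGE₂.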
For the compound `CCCCC[C@H](O)/C=C/[C@H]1[C@H](SCCO)CC(=O)[C@@H]1C/C=C\CCCC(=O)O`, the Relative potency was 55.

The compound `CCCCC[C@H](O)/C=C/[C@H]1[C@@H](SCCO)CC(=O)[C@@H]1C/C=C\CCCC(=O)OC` showed a Relative potency of 10.

Turning to `CCCCCC(C)(O)/C=C/[C@H]1[C@H](SCCO)CC(=O)[C@@H]1CCCCCCC(=O)O` (mixture of isomers), the Relative potency was 16.

As for `CCCCC[C@H](O)/C=C/[C@H]1[C@H](SCCO)CC(=O)[C@@H]1C/C=C\CCCC(=O)OC` (racemic), the Relative potency is given as 30.

In turn, `CCCCC[C@H](O)/C=C/[C@H]1C(SCC(=O)O)CC(=O)[C@@H]1C/C=C\CCCC(=O)OC` (some centres undefined) yielded a Relative potency of 0.1.

The compound `CCCCC[C@H](O)/C=C/[C@H]1[C@H](SCCO)CC(=O)[C@@H]1C/C=C\CCCC(=O)OC` came in with a Relative potency of 100.

`CCCCC[C@H](O)/C=C/[C@H]1C(SCCO)CC(=O)[C@@H]1CCCCCCC(=O)O` (some centres undefined) showed a Relative potency of 104.

Regarding `CCCCC[C@@H](O)/C=C/[C@H]1[C@@H](SCCO)CC(=O)[C@@H]1C/C=C\CCCC(=O)OC` (racemic), the Relative potency turned out to be 6.

On to `CCCCC[C@H](O)/C=C/[C@H]1C(Sc2cccc(O)c2)CC(=O)[C@@H]1C/C=C\CCCC(=O)OC` (some centres undefined), for which the Relative potency came to 0.2.

As for `CCCCC(C)(O)C/C=C/[C@H]1[C@H](SCCO)CC(=O)[C@@H]1C/C=C\CCCC(=O)OC` (mixture of isomers), the Relative potency worked out at 109.

In the case of `CCCCC[C@H](O)/C=C/[C@H]1C(SCCN(C)C)CC(=O)[C@@H]1C/C=C\CCCC(=O)OC` (some centres undefined), the Relative potency came out at 14.

For `CCCCC[C@H](O)/C=C/[C@H]1C(SCC(=O)OCC)CC(=O)[C@@H]1C/C=C\CCCC(=O)OC` (some centres undefined), the Relative potency is 3.

As to `CCCCC[C@H](O)/C=C/[C@H]1[C@H](OCCO)CC(=O)[C@@H]1C/C=C\CCCC(=O)OC` (racemic), the Relative potency was determined as 3.

In turn, `CCCCC(O)C/C=C/[C@H]1[C@H](SCCO)CC(=O)[C@@H]1CCCCCCC(=O)O` (mixture of isomers) gave a Relative potency of 24.

In turn, `CCCCC[C@H](O)/C=C/[C@H]1[C@H](O)CC(=O)[C@@H]1C/C=C\CCCC(=O)O` [DINOPROSTONE] returned a Relative potency of 570.

As for `CCCCC[C@H](O)/C=C/C1CCC(=O)[C@@H]1C/C=C\CCCC(=O)O` (some centres undefined), the Relative potency is recorded as 92.

In turn, `CCCCC[C@H](O)/C=C/[C@H]1C(SCC)CC(=O)[C@@H]1C/C=C\CCCC(=O)OC` (some centres undefined) displayed a Relative potency of 1.

Take `CCCCC[C@H](O)/C=C/[C@H]1C(SCCCS)CC(=O)[C@@H]1C/C=C\CCCC(=O)OC` (some centres undefined): the Relative potency turned out to be 9.

Take `CCCCC[C@H](O)/C=C/[C@H]1C(SCCC)CC(=O)[C@@H]1C/C=C\CCCC(=O)OC` (some centres undefined): the Relative potency is below 0.2.

Consider `CCCCC[C@H](O)/C=C/[C@H]1[C@H](OCCO)CC(=O)[C@@H]1CCCCCCC(=O)O` (racemic), for which the Relative potency was 14.

Regarding `CCCCC[C@H](O)/C=C/[C@H]1C(SCCN)CC(=O)[C@@H]1C/C=C\CCCC(=O)OC` (some centres undefined), the Relative potency stood at 0.3.

Compound `CCCCCC/C=C/[C@H]1[C@H](SCCO)CC(=O)[C@@H]1C/C=C\CCCC(=O)OC` (racemic) yielded a Relative potency of 14.

For `CCCCCC(O)CSC1CC(=O)[C@H](C/C=C\CCCC(=O)OC)[C@H]1/C=C/[C@H](O)CCCCC` (some centres undefined), the Relative potency is listed as below 0.2.

On to `CCCCC[C@H](O)/C=C/[C@H]1C(SCCCO)CC(=O)[C@@H]1C/C=C\CCCC(=O)OC` (some centres undefined), for which the Relative potency was found to be 0.8.

`CCCCC[C@H](O)/C=C/[C@H]1C(SCCS)CC(=O)[C@@H]1C/C=C\CCCC(=O)OC` (some centres undefined) returned a Relative potency of 0.4.

`CCCCC[C@H](O)/C=C/[C@H]1C(SCC(O)CO)CC(=O)[C@@H]1C/C=C\CCCC(=O)OC` (some centres undefined): the Relative potency is 11.

Compound `CCCCC[C@@H](O)/C=C/[C@H]1[C@H](SCCO)CC(=O)[C@@H]1C/C=C\CCCC(=O)OC` registered a Relative potency of 19.

`CCCCC[C@H](O)/C=C/[C@H]1C(SCC(C)O)CC(=O)[C@@H]1C/C=C\CCCC(=O)OC` (some centres undefined) registered a Relative potency of 2.

As to `CCCCC[C@H](O)/C=C/[C@H]1C(SCCN(CC)CC)CC(=O)[C@@H]1C/C=C\CCCC(=O)OC` (some centres undefined), the Relative potency was 22.

Values taken from ChEMBL document CHEMBL1121494, “Prostaglandins and congeners. 22. Synthesis of 11-substituted derivatives of 11-deoxyprostaglandins E1 and E2. Potential bronchodilators” (1980).
